Where a name gives a salt, the structure may show the parent alone. Activity calls are given as the source filed them. The rule behind the calls is not given here.

What all share (format): functional
For assay [1], the system named is Staphylococcus aureus. In words: Antimicrobial activity against Staphylococcus aureus ATCC 25923 at 0.0172 uM after 17 hrs by disk diffusion assay. Particulars: for zone of inhibition at 0.0172 µM: ATCC 25923, 17 h, read-out: IZ. The procedure, abridged:
(§1)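 Disk diffusion per CLSI M2-A8. S. aureus grown on trypticase soy agar; five fresh colonies into trypticase soy broth, ~5 h standing at 35 °C, adjusted to A625 0.1 (0.5 McFarland), swabbed onto Mueller–Hinton agar. Compounds in 25% methanol/water, 15 µl loaded on 6 mm paper disks; plates ~17 h at 35 °C; inhibition zones recorded, duplicate plates per strain.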

In assay [2] the test system is Staphylococcus aureus. In words: Antimicrobial activity against Staphylococcus aureus ATCC 6538 at 0.0172 uM after 17 hrs by disk diffusion assay. The following applies: for zone of inhibition at 0.0172 µM: ATCC 6538, 17 h, read-out: IZ. The procedure, abridged:
as §1
(In agar diffusion tests the substance spreads into inoculated agar from a disc or well.)

For assay [3], the system named is Staphylococcus aureus. Put plainly: Antimicrobial activity against Staphylococcus aureus ATCC 6538 at 0.0344 uM after 17 hrs by disk diffusion assay. Particulars: ATCC 6538, 17 h, read-out: IZ. The procedure, abridged:
as §1

Assay [4] has as its system Staphylococcus aureus. In words: Antimicrobial activity against Staphylococcus aureus ATCC 25923 at 0.00686 uM after 17 hrs by disk diffusion assay. Particulars: ATCC 25923, 17 h, read-out: IZ. The procedure, abridged: as §1
The subject of assay [5] is Staphylococcus aureus. In words: Antimicrobial activity against Staphylococcus aureus ATCC 6538 at 0.00686 uM after 17 hrs by disk diffusion assay. Particulars: ATCC 6538, 17 h, read-out: IZ. The procedure, abridged: as §1
The test system of assay [6] is Staphylococcus aureus. In words: Antimicrobial activity against Staphylococcus aureus ATCC 25923 at 0.019 uM after 17 hrs by disk diffusion assay. The following applies: ATCC 25923, 17 h, read-out: IZ. The procedure, abridged: as §1
For assay [7], the system named is Staphylococcus aureus. Put plainly: Antimicrobial activity against Staphylococcus aureus ATCC 6538 at 0.019 uM after 17 hrs by disk diffusion assay. The following applies: ATCC 6538, 17 h, read-out: IZ. The procedure, abridged: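 Disk diffusion on Mueller–Hinton agar (broth 2.1% w/v, agar 1.7%), following CLSI M2-A8. Inoculum from five fresh trypticase soy agar colonies grown about 5 h standing at 35 °C in trypticase soy broth, then adjusted to A625 0.1 (0.5 McFarland) and swabbed onto plates. Compounds in 25% methanol/water, 15 µl loaded on 6 mm paper disks. Plates incubated about 17 h at 35 °C, inhibition zones recorded, duplicate plates.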

In assay [8] the test system is Staphylococcus aureus. Put plainly: Antimicrobial activity against Staphylococcus aureus ATCC 25923 at 0.0602 uM after 17 hrs by disk diffusion assay. Particulars: ATCC 25923, 17 h, read-out: IZ. The procedure, abridged:
as §1

The subject of assay [9] is Staphylococcus aureus. In words: Antimicrobial activity against Staphylococcus aureus ATCC 6538 at 0.0602 uM after 17 hrs by disk diffusion assay. Particulars: ATCC 6538, 17 h, read-out: IZ. The procedure, abridged:
as §1

In the case of `CCCCCC[C@H]1CO[C@@H]([C@H](O)/C(C)=C/C(=O)OCC)[C@H](O)[C@@H]1O`, the outcome in assay [1] and in assay [2] was inactive.
On to `CCCCNC(=O)/C=C(\C)[C@@H](O)[C@@H]1OC[C@H](C/C=C/[C@@H](C)[C@H](C)O)[C@@H](O)[C@H]1O`, for which, in assay [3], the zone of inhibition at 0.0344 µM was found to be 14 mm.
Take `C/C(=C\C(=O)OCCCCCCCC(=O)N[C@H]1CCCNC1=O)[C@@H](O)[C@@H]1OC[C@H](C/C=C/[C@@H](C)[C@H](C)O)[C@@H](O)[C@H]1O` [THIOMARINOL H]: the zone of inhibition at 0.0172 µM in assay [1] amounted to 10 mm; in assay [2] it was 16 mm.
Turning to `CN[C@@H]1[C@H](O[C@H]2[C@H](O[C@H]3[C@H](O)[C@@H](O)[C@H](N=C(N)N)[C@@H](O)[C@@H]3N=C(N)N)O[C@@H](C)[C@]2(O)C=O)O[C@@H](CO)[C@H](O)[C@H]1O` [STREPTOMYCIN SULFATE], the zone of inhibition at 0.00686 µM in [4] was 14 mm; in assay [5] it was 16 mm.
`CCN(CC)C(=O)/C=C(\C)[C@@H](O)[C@@H]1OC[C@H](C/C=C/[C@@H](C)[C@H](C)O)[C@@H](O)[C@H]1O`: the zone of inhibition at 0.0344 µM in assay [3] came to 15 mm.
As for `C/C(=C1\CCOC1=O)[C@@H](O)[C@@H]1OCC[C@@H](O)[C@H]1O`, the outcome in assay [1] and in assay [2] was inactive.
On to `C/C(=C\C(=O)OCCCCCCCCC(=O)O)C[C@@H]1OC[C@H](C[C@H]2O[C@@H]2[C@@H](C)[C@H](C)O)[C@@H](O)[C@H]1O` [PSEUDOMONIC ACID A CALCIUM SALT], for which the zone of inhibition at 0.0172 µM in [1] amounted to 26 mm; in assay [2] it was 32 mm.
For `CC1(C)S[C@@H]2[C@H](NC(=O)Cc3ccccc3)C(=O)N2[C@H]1C(=O)O` [PENICILLIN G SODIUM], the zone of inhibition at 0.019 µM in assay [6] was found to be 32 mm; in assay [7] it was 40 mm.
Consider `CCOC(=O)/C=C(\C)[C@@H](O)[C@@H]1OC[C@H](C/C=C/[C@@H](C)[C@H](C)O)[C@@H](O)[C@H]1O`, for which the zone of inhibition at 0.0172 µM in assay [1] amounted to 21 mm; in assay [2], 22 mm.
For `CCOC(=O)/C=C(\C)[C@@H](O)[C@@H]1OCC[C@@H](O)[C@H]1O`, the outcome in [1] and in assay [2] was inactive.
With `COC(=O)/C=C(\C)[C@@H](O)[C@@H]1OC[C@H](C/C=C/[C@@H](C)[C@H](C)O)[C@@H](O)[C@H]1O`, the values for the zone of inhibition at 0.0172 µM in assay [1] and in assay [2] were 13 mm and 16 mm, respectively.
For the compound `C/C(=C1/CCOC1=O)[C@@H](O)[C@@H]1OCC[C@@H](O)[C@H]1O`, the result in assay [1] and in [2] was inactive.
As for `C/C(=C\C(=O)OC(C)C)[C@@H](O)[C@@H]1OC[C@H](C/C=C/[C@@H](C)[C@H](C)O)[C@@H](O)[C@H]1O`, the results for the zone of inhibition at 0.0172 µM in [1] and in [2] were 21 mm and 22 mm, respectively.
With `CN(C)[C@@H]1C(O)=C(C(N)=O)C(=O)[C@@]2(O)C(O)=C3C(=O)c4c(O)cccc4[C@@](C)(O)[C@H]3C[C@@H]12` [TETRACYCLINE HYDROCHLORIDE], the zone of inhibition at 0.0602 µM in [8] was found to be 29 mm; in assay [9], 28 mm.
For `C/C(=C\C(=O)O)[C@@H](O)[C@@H]1OC[C@H](C/C=C/[C@@H](C)[C@H](C)O)[C@@H](O)[C@H]1O`, the result in assay [1] and in [2] was inactive.

For the origin of these results see ChEMBL document CHEMBL1140978, “Synthesis and preliminary antibacterial evaluation of simplified thiomarinol analogs” (2009).
